Marks after values point to notes of the source that are not given here.
Experiments:
[1] = Biodistribution of [11C]-radiotracers in rat brain; type: in vivo; conditions: mean (n = 5) ± SD
In short: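 Conscious restrained rats (n = 5/time point) received 30–60 MBq [11C]-radiotracer (70–170 GBq/μmol; 0.3–0.8 nmol) iv by tail vein in buffered saline with 0.5% Tween 80. After decapitation, brain regions were excised, blotted, weighed, gamma-counted and decay-corrected against injected-dose standards. SUV = %ID/g […] body weight (kg). Blocking groups got an FAAH inhibitor (2 mg/kg ip, saline/Tween 80) or vehicle 30 min before. Student's t test.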

FAAH = target: T1, FAAH (Rattus norvegicus, UniProt P97612); experiment: Irreversible binding of [11C]-radiotracers to FAAH in rat brain parenchyma; type: in vivo
T1 sequence (P97612 1-579): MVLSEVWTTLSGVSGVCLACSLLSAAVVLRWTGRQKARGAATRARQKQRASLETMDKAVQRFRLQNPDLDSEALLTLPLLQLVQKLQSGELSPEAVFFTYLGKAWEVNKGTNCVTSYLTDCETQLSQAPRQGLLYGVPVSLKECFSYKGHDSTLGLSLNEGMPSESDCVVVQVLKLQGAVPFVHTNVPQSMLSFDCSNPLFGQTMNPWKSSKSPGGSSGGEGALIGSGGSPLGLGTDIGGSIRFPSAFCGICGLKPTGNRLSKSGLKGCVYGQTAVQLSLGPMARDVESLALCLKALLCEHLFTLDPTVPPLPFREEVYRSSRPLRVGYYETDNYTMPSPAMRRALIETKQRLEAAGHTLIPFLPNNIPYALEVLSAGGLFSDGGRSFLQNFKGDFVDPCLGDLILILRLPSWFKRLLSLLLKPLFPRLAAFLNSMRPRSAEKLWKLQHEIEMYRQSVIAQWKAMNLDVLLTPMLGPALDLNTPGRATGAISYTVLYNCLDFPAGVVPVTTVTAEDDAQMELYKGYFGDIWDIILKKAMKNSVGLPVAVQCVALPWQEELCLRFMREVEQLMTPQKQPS

SMILES: O=C(NC1CCCCC1)Oc1cc(O)cc(-c2ccccc2)c1 [[^11C]1, [^11C-carbonyl]N-cyclohexyl-5-hydroxy[1,1′-biphenyl]-3-ylcarbamic acid ester]
- Regional brain uptake, cortex (2 min) ([1]; 2 min post iv injection): 2.40 ± 0.18 SUV
- Regional brain uptake, hypothalamus (2 min) ([1]; 2 min post iv injection): 1.61 ± 0.23 SUV
- Regional brain uptake, cortex (40 min) ([1]; 40 min post iv injection): 2.49 ± 0.25 SUV
- Regional brain uptake, hypothalamus (40 min) ([1]; 40 min post iv injection): 1.14 ± 0.13 SUV
- Regional brain uptake, cortex (40 min, blocked) ([1]; 40 min post iv injection, pretreated with compound 2 (2 mg/kg, ip)): 0.36 ± 0.04 ^b SUV
- % bound (irreversibly) at 60 min postinjection (FAAH): about 90%

Reference: publication PMC3544278 (Journal of Medicinal Chemistry, 2012)
